In PubChem BioAssay:
Records with an inconclusive call do not appear.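 How the source made its calls, unless noted: active means inhibition over a set limit, the all-compound mean plus 3 SD, in both replicate runs; inconclusive means over that limit in just one replicate run; inactive means at or under that limit in both runs.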

Assays:
[1] = S. cerevisiae growth inhibition in permissive medium (OD615), pilot counter-assay for S. cerevisiae lifespan shortening project, permissive growth control (AID 705;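 active means growth inhibition above 25% in both replicates, a cutoff set 3 SD above the mean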); details: OD615, 24 h, at 10 µM, stronger effect = higher value
Outline: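 System: Engineered DeaD yeast | Buffer or medium: SC raffinose/galactose permissive medium | Doses: 10 µM single dose, 0.25% DMSO | Times: 24 h exposure, 30 °C | Measured by: OD615 turbidity read | Read-out: Yeast growth inhibition indicated by reduced 24 h OD615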

[2] = S. cerevisiae growth inhibition in restrictive medium, OD615, pilot screen, restrictive growth control, yeast lifespan reduction project (AID 706;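 active means growth inhibition above a set limit, 3 SD over mean compound inhibition, in both replicates, cut at about 43% in these data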;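 further: modified DeaD lifespan yeast strain shifted to restrictive glucose medium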); details: OD615, 48 h, at 10 µM, stronger effect = higher value
Outline: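 Assay system: engineered S. cerevisiae DeaD strain; Buffer or medium: CSMM-D glucose medium; Dosing: 10 µM compound, 0.25% DMSO; Times: cell pre-growth 4 h, compound exposure 48 h, 30 °C; Detection: absorbance (optical density) measured at 615 nm.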

[3] = doxorubicin toxicity protection in MRP-1 cells – H69AR cells, CellTiter-Glo, duplicate, MRP-1 activator project, pilot screen (AID 807;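 active means viability increase at or above a cutoff of the median across tested compounds plus 3 SD, cut at about 8.5% in these data, passing the limit was not always enough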;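 further: compound pretreatment 18-22 h then 72 h combined with doxorubicin; 0% = doxorubicin alone and 100% = vehicle without doxorubicin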); details: H69AR viability with doxorubicin, CellTiter-Glo luminescence; at 10 µM; stronger effect = higher value
[4] = viability of HCT116 without oncogenic beta-catenin – human colon tumor cells, pilot screen (AID 823;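 active means cell viability at or below a set limit in both duplicate runs, the limit being the all-compound median minus 4 SD, cut at about 23% in these data, passing the limit was not always enough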;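 further: 0% = wells killed by 20 µM Hyamine and 100% = untreated DMSO cell wells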); details: HCT116 beta-catenin knockout viability, CellTiter-Glo, 60 h; at 10 µM; stronger effect = lower value
[5] = viability of PTEN-null HCT116 cells – cell-based, HCT116 clonal line, CellTiter-Glo, pilot screen (AID 824;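 active means viability at or below 27.92% in each of two runs, the all-compound median minus 4 SD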;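 further: 0% = 20 µM Hyamine control and 100% = vehicle cell control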); details: HCT116 PTEN-deleted viability, 60 h, at 10 µM, stronger effect = lower value
[6] = RAM pathway blockade in budding yeast – dse1pr::URA3 reporter, 5-FOA selection, pilot screen (AID 869);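 further: 0% = DMSO wells with no growth and 100% = 10 µM 1-NA-PP1 with full growth; RAM network block rescues cells from 5-FOA so hits raise OD615 growth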; details: S. cerevisiae dse1pr::URA3 5-FOA growth, OD615, 2 d; at 10 µM; stronger effect = higher value; strain carries analog-sensitive mutant Cbk1 kinase
[7] = RAM signaling pathway blockade in yeast – S. cerevisiae, Pdr1DBD-CYC8 efflux-inhibited sensitized strain, primary screen (AID 1298;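 active means RAM network inhibition above 8.4% in each of two replicates, 3 SD over the compound average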;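 further: 0% = DMSO untreated cells without growth and 100% = 10 µM 1-NA-PP1 full growth; higher means more yeast growth rescued from 5-FOA killing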); details: S. cerevisiae cbk1-as DSE1-URA3 strain, 5-FOA growth OD615, 2 d; at 50 µM; stronger effect = higher value

CCN(CCNS(=O)(=O)c1ccc2c(c1)oc(=O)n2C)c1ccccc1
inactive: growth inhibition [1] -5.19% | growth inhibition [2] -5.92% | viability increase [3] -1.13% | viability [4] 108% | viability [5] 105% | inhibition [6] 4.3% | RAM network inhibition [7] 1.2%

CCOc1ccc(C2c3c(oc4cc(C)c(C)cc4c3=O)C(=O)N2CCCN2CCOCC2)cc1 (centres undefined)
inactive: growth inhibition [1] -1.96% | growth inhibition [2] -6.06% | viability increase [3] -3.05% | viability [4] 94.1% | viability [5] 94.6% | inhibition [6] 0.615% | RAM network inhibition [7] 2.24%

CCOC(=O)c1nnn(-c2nonc2N)c1CN(C)Cc1ccccc1
inactive: growth inhibition [1] -7.27% | growth inhibition [2] -11.5% | viability increase [3] -4.12% | viability [4] 84% | viability [5] 88.1% | inhibition [6] 2.05% | RAM network inhibition [7] 4.2%

Cc1nc2sc(C(c3ccc(C(C)C)cc3)N3CCN(CCO)CC3)c(O)n2n1 (centres undefined)
inactive: growth inhibition [1] -9.91% | growth inhibition [2] -9.61% | viability increase [3] -0.75% | viability [4] 97% | viability [5] 98.1% | inhibition [6] 1.58% | RAM network inhibition [7] 2.77%

CCN(CC)S(=O)(=O)c1ccc(-c2nnco2)cc1
inactive: growth inhibition [1] -23.5% | growth inhibition [2] -16.6% | viability increase [3] -0.57% | viability [4] 100% | viability [5] 97.9% | inhibition [6] 3.09% | RAM network inhibition [7] 1.46%

COc1ccccc1NC(=O)Nc1ccnn1C1CCCCC1
inactive: growth inhibition [1] -7.38% | growth inhibition [2] -10.3% | viability increase [3] -0.89% | viability [4] 92.2% | viability [5] 94.1% | inhibition [6] 2.41% | RAM network inhibition [7] 0.5%

O=C1C=C(N(CCO)CCO)C2(CCCCC2)O1
inactive: growth inhibition [1] -14.1% | growth inhibition [2] -18.7% | viability increase [3] -1.83% | viability [4] 90.1% | viability [5] 96% | inhibition [6] 1.23% | RAM network inhibition [7] 2%

Cc1ccc(CCNC(=O)C2CCCN(S(=O)(=O)c3c(C)noc3/C=C/N(C)C)C2)cc1 (centres undefined)
inactive: growth inhibition [1] -1.76% | growth inhibition [2] 6.26% | viability increase [3] -1.67% | viability [4] 88.1% | viability [5] 74.1% | inhibition [6] 1.85% | RAM network inhibition [7] 1.68%

O=C(NC1CCCC1)c1ccc(CS(=O)(=O)c2ccc(Br)cc2)o1
inactive: growth inhibition [1] -3.78% | growth inhibition [2] -9.12% | viability increase [3] -0.83% | viability [4] 102% | viability [5] 93.9% | inhibition [6] 3.01% | RAM network inhibition [7] 1.03%

CC1=C(C(=O)OCc2ccccc2)C(c2ccc(N3CCOCC3)cc2)NC(=O)N1 (centres undefined)
inactive: growth inhibition [1] -6.21% | growth inhibition [2] -3.42% | viability increase [3] 0.5% | viability [4] 100% | viability [5] 98.9% | inhibition [6] 0.99% | RAM network inhibition [7] 4.42%

CN(CCNC(=O)Cn1c(=O)sc2ccccc21)Cc1ccccc1
inactive: growth inhibition [1] -1.18% | growth inhibition [2] -7.1% | viability increase [3] -5.12% | viability [4] 77.7% | viability [5] 82.3% | inhibition [6] 1.27% | RAM network inhibition [7] -1.1%

Cc1nc(SC(C)C)[nH]c(=O)c1Cc1ccccc1
inactive: growth inhibition [1] -14.9% | growth inhibition [2] -4.47% | viability increase [3] -0.89% | viability [4] 98.4% | viability [5] 91.8% | inhibition [6] 1.1% | RAM network inhibition [7] 3.52%

O=C(NCc1ccc(F)cc1)C1CCC(=O)N1CCc1ccccc1 (centres undefined)
inactive: growth inhibition [1] -5.54% | growth inhibition [2] 7.93% | viability increase [3] -0.77% | viability [4] 96.4% | viability [5] 93.2% | inhibition [6] 0.22% | RAM network inhibition [7] -1.59%

COc1ccc(OC)c2sc(NC(=O)C(C)C)nc12
inactive: growth inhibition [1] -15.2% | growth inhibition [2] -18% | viability increase [3] -1.14% | viability [4] 105% | viability [5] 92% | inhibition [6] 1.31% | RAM network inhibition [7] 9.63%

Cc1sc2nc(NCCO)[nH]c(=O)c2c1C
inactive: growth inhibition [1] -15.5% | growth inhibition [2] -23.2% | viability increase [3] -2.72% | viability [4] 107% | viability [5] 97.2% | inhibition [6] 0.885% | RAM network inhibition [7] -1.79%

Cc1nnc(Sc2nc3c(c(=O)[nH]c(=O)n3C)n2Cc2ccccc2)s1
inactive: growth inhibition [1] -11.6% | growth inhibition [2] -12.4% | viability increase [3] -0.33% | viability [4] 101% | viability [5] 103% | inhibition [6] 1.61% | RAM network inhibition [7] 0.73%

C=CC1C(N2CCOCC2)C(C)(C)S1(=O)=O (centres undefined)
inactive: growth inhibition [1] 4.78% | growth inhibition [2] 5.46% | viability increase [3] -1.46% | viability [4] 102% | viability [5] 101% | inhibition [6] 1.38% | RAM network inhibition [7] -0.28%

COC(=O)c1ccsc1NC(=O)C1=COCCO1
inactive: growth inhibition [1] -9% | growth inhibition [2] -1.36% | viability increase [3] -0.42% | viability [4] 106% | viability [5] 102% | inhibition [6] 0.91% | RAM network inhibition [7] 2.35%

COc1ccccc1NC(=O)Cn1c(=O)n2nc(C)nc2c2ccccc21
inactive: growth inhibition [1] -11% | growth inhibition [2] -16.9% | viability increase [3] -4.08% | viability [4] 102% | viability [5] 90.3% | inhibition [6] 1.47% | RAM network inhibition [7] 2.31%

CCCCS(=O)CC(COCc1ccccc1)OC(=O)CSc1nc(C)cc(C)n1 (centres undefined)
inactive: growth inhibition [1] -8.16% | growth inhibition [2] -22% | viability increase [3] -1.32% | viability [4] 97.6% | viability [5] 94.7% | inhibition [6] 0.95% | RAM network inhibition [7] 3.07%

CC(C)=CC1C(C(=O)Nc2ccc(Br)cn2)C1(C)C (centres undefined)
inactive: growth inhibition [1] -14.6% | growth inhibition [2] -19.1% | viability increase [3] -0.01% | viability [4] 60.7% | viability [5] 63.2% | inhibition [6] 3.15% | RAM network inhibition [7] 4.66%

CCOc1ccc(/C=C\C(C)=N\O)cc1
inactive: growth inhibition [1] -0.67% | growth inhibition [2] 0.775% | viability increase [3] -2.74% | viability [4] 90.3% | viability [5] 96.3% | inhibition [6] 0.065% | RAM network inhibition [7] 2.82%

CN1CCN(C(=O)C2CC(=O)N(c3ccc(F)c(Cl)c3)C2)CC1 (centres undefined)
inactive: growth inhibition [1] -6.12% | growth inhibition [2] -6.44% | viability increase [3] -0.63% | viability [4] 96% | viability [5] 95.9% | inhibition [6] 2.12% | RAM network inhibition [7] 3.12%

COc1ccccc1-c1nnc(SCC(=O)N2CCOCC2)o1
inactive: growth inhibition [1] -12.5% | growth inhibition [2] 0.015% | viability increase [3] -3.69% | viability [4] 93.8% | viability [5] 95.7% | inhibition [6] 1.75% | RAM network inhibition [7] 2.61%

COc1cc(CN2CCN(CCOCCO)CC2)cc(OC)c1OC
inactive: growth inhibition [1] -9.5% | growth inhibition [2] -8.52% | viability increase [3] 0.51% | viability [4] 94.5% | viability [5] 96.8% | inhibition [6] 1.11% | RAM network inhibition [7] 4.96%

Cc1ccc(CCN2CC(C(=O)NCc3cccnc3)CC2=O)cc1 (centres undefined)
inactive: growth inhibition [1] 6% | growth inhibition [2] 5.13% | viability increase [3] -0.64% | viability [4] 104% | viability [5] 94.5% | inhibition [6] 2.59% | RAM network inhibition [7] -0.99%

Cc1cc(C(=O)NCc2ccccc2)c(=O)[nH]c1C
inactive: growth inhibition [1] -15.4% | growth inhibition [2] -9.45% | viability increase [3] 0.83% | viability [4] 103% | viability [5] 90.3% | inhibition [6] 2.33% | RAM network inhibition [7] 0.52%
